≈ marks a conversion by molar mass, not a printed value.
Columns and labels:
Format in all cases: functional
Streptococcus pneumoniae = assay: Antibacterial activity against Streptococcus pneumoniae by two-fold serial dilution method
Outline: (§1)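 Standard two-fold serial dilution in 96-well microtest plates following NCCLS. Top dilutions printed as 32, 16, 8, 4, 2, 1, 0.5 ug/mL. Wells inoculated and held at 37 °C for 24 h. Growth judged visually and by spectrophotometer, in triplicate. MIC is the lowest concentration giving complete growth inhibition.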

Micrococcus luteus = assay: Antibacterial activity against Micrococcus luteus by two-fold serial dilution method; outline: as §1
Staphylococcus aureus [1] = assay: Antibacterial activity against methicillin-resistant Staphylococcus aureus N315 by two-fold serial dilution method
Outline: (§2)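 MIC read as the lowest concentration giving complete growth inhibition. Two-fold serial dilutions were made in 96-well plates following NCCLS, giving a series down to 0.5 µg/mL (…32, 16, 8, 4, 2, 1, 0.5). Plates were inoculated and incubated at 37 °C for 24 h. A DMSO-with-inoculum control without drug was included. Growth was monitored visually and spectrophotometrically, in triplicate.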

Staphylococcus aureus [2] = assay: Antibacterial activity against Staphylococcus aureus ATCC 25923 by two-fold serial dilution method; outline: as §1
Bacillus spizizenii = assay: Antibacterial activity against Bacillus subtilis ATCC 6633 by two-fold serial dilution method; outline: as §1
Pseudomonas aeruginosa = assay: Antibacterial activity against Pseudomonas aeruginosa by two-fold serial dilution method; outline: as §1
Escherichia coli = assay: Antibacterial activity against Escherichia coli DH52 by two-fold serial dilution method; outline: as §1
Shigella dysenteriae = assay: Antibacterial activity against Shigella dysenteriae by two-fold serial dilution method; outline: as §2
[3] = Antibacterial activity against Eberthella typhosa by two-fold serial dilution method; outline: as §2
Cyberlindnera jadinii = assay: Antifungal activity against Candida utilis after 24 hrs by microbroth dilution method; settings: Williopsis jadinii
Outline: (§3)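 Spore suspension prepared in sterile distilled water from one-day-old cultures on Sabouraud agar, final 1-5 x 10^3 spores/mL. Compounds were serially diluted in RPMI 1640 to give eleven dilutions. Incubation at 35 °C for 24 h. Growth read visually and spectrophotometrically, in triplicate. MIC is the lowest concentration with complete inhibition.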

Saccharomyces cerevisiae = assay: Antifungal activity against Saccharomyces cerevisiae after 24 hrs by microbroth dilution method; outline: as §3
Candida albicans = assay: Antifungal activity against Candida albicans ATCC 76615 after 24 hrs by microbroth dilution method; settings: ATCC 76615, 24 h; outline: as §3
Pichia norvegensis = assay: Antifungal activity against Candida mycoderma after 24 hrs by microbroth dilution method

O=C(O)c1cn(CC(O)Cn2cnc([N+](=O)[O-])c2)c2cc(C(F)(F)F)ccc2c1=O (stereo not drawn)
MIC (Streptococcus pneumoniae): 16 µg/mL (≈ 37.5 µM) | MIC (Micrococcus luteus): 8 µg/mL (≈ 18.8 µM) | MIC (Staphylococcus aureus [1]): 4 µg/mL (≈ 9.38 µM) | MIC (Staphylococcus aureus [2]): 4 µg/mL (≈ 9.38 µM) | MIC (Bacillus spizizenii): 4 µg/mL (≈ 9.38 µM) | MIC (Pseudomonas aeruginosa): 8 µg/mL (≈ 18.8 µM) | MIC (Escherichia coli): 2 µg/mL (≈ 4.69 µM) | MIC (Shigella dysenteriae): 4 µg/mL (≈ 9.38 µM) | MIC [3]: 4 µg/mL (≈ 9.38 µM) | MIC (Cyberlindnera jadinii): 128 µg/mL (≈ 300 µM) | MIC (Saccharomyces cerevisiae): 32 µg/mL (≈ 75.1 µM) | MIC (Candida albicans): 128 µg/mL (≈ 300 µM) | MIC (Pichia norvegensis): 128 µg/mL (≈ 300 µM)

CCOC(=O)c1cn(CC2CO2)c2ccc(OC)cc2c1=O (racemic)
MIC (Micrococcus luteus): 128 µg/mL (≈ 422 µM) | MIC (Staphylococcus aureus [1]): 64 µg/mL (≈ 211 µM) | MIC (Staphylococcus aureus [2]): 32 µg/mL (≈ 106 µM) | MIC (Bacillus spizizenii): 16 µg/mL (≈ 52.8 µM) | MIC (Pseudomonas aeruginosa): 32 µg/mL (≈ 106 µM) | MIC (Escherichia coli): 16 µg/mL (≈ 52.8 µM) | MIC (Shigella dysenteriae): 64 µg/mL (≈ 211 µM) | MIC [3]: 1 µg/mL (≈ 3.3 µM) | MIC (Cyberlindnera jadinii): 512 µg/mL (≈ 1690 µM) | MIC (Saccharomyces cerevisiae): 4 µg/mL (≈ 13.2 µM) | MIC (Candida albicans): 64 µg/mL (≈ 211 µM) | MIC (Pichia norvegensis): 32 µg/mL (≈ 106 µM)

CCOC(=O)c1cn(CC(O)Cn2c([N+](=O)[O-])cnc2C)c2cc(C(F)(F)F)ccc2c1=O (racemic)
MIC (Micrococcus luteus): 4 µg/mL (≈ 8.54 µM) | MIC (Staphylococcus aureus [1]): 8 µg/mL (≈ 17.1 µM) | MIC (Staphylococcus aureus [2]): 4 µg/mL (≈ 8.54 µM) | MIC (Bacillus spizizenii): 16 µg/mL (≈ 34.2 µM) | MIC (Pseudomonas aeruginosa): 8 µg/mL (≈ 17.1 µM) | MIC (Escherichia coli): 2 µg/mL (≈ 4.27 µM) | MIC (Shigella dysenteriae): 2 µg/mL (≈ 4.27 µM) | MIC [3]: 4 µg/mL (≈ 8.54 µM) | MIC (Cyberlindnera jadinii): 128 µg/mL (≈ 273 µM) | MIC (Saccharomyces cerevisiae): 8 µg/mL (≈ 17.1 µM) | MIC (Candida albicans): 8 µg/mL (≈ 17.1 µM) | MIC (Pichia norvegensis): 32 µg/mL (≈ 68.3 µM)

CCOC(=O)c1cn(CC(O)Cn2cnc([N+](=O)[O-])c2)c2c(F)cccc2c1=O (racemic)
MIC (Micrococcus luteus): 64 µg/mL (≈ 158 µM) | MIC (Staphylococcus aureus [1]): 8 µg/mL (≈ 19.8 µM) | MIC (Staphylococcus aureus [2]): 256 µg/mL (≈ 633 µM) | MIC (Bacillus spizizenii): 32 µg/mL (≈ 79.1 µM) | MIC (Pseudomonas aeruginosa): 32 µg/mL (≈ 79.1 µM) | MIC (Escherichia coli): 32 µg/mL (≈ 79.1 µM) | MIC (Shigella dysenteriae): 16 µg/mL (≈ 39.6 µM) | MIC [3]: 32 µg/mL (≈ 79.1 µM) | MIC (Cyberlindnera jadinii): 16 µg/mL (≈ 39.6 µM) | MIC (Saccharomyces cerevisiae): 256 µg/mL (≈ 633 µM) | MIC (Candida albicans): 128 µg/mL (≈ 317 µM) | MIC (Pichia norvegensis): 256 µg/mL (≈ 633 µM)

CCOC(=O)c1cn(CC(O)Cn2c([N+](=O)[O-])cnc2C)c2ccc(C)cc2c1=O (racemic)
MIC (Micrococcus luteus): 16 µg/mL (≈ 38.6 µM) | MIC (Staphylococcus aureus [1]): 8 µg/mL (≈ 19.3 µM) | MIC (Staphylococcus aureus [2]): 8 µg/mL (≈ 19.3 µM) | MIC (Bacillus spizizenii): 8 µg/mL (≈ 19.3 µM) | MIC (Pseudomonas aeruginosa): 8 µg/mL (≈ 19.3 µM) | MIC (Escherichia coli): 4 µg/mL (≈ 9.65 µM) | MIC (Shigella dysenteriae): 4 µg/mL (≈ 9.65 µM) | MIC [3]: 8 µg/mL (≈ 19.3 µM) | MIC (Cyberlindnera jadinii): 256 µg/mL (≈ 618 µM) | MIC (Saccharomyces cerevisiae): 4 µg/mL (≈ 9.65 µM) | MIC (Candida albicans): 2 µg/mL (≈ 4.83 µM) | MIC (Pichia norvegensis): 256 µg/mL (≈ 618 µM)

CCOC(=O)c1cn(CC(O)Cn2c([N+](=O)[O-])cnc2C)c2c(F)cc(F)cc2c1=O (racemic)
MIC (Micrococcus luteus): 4 µg/mL (≈ 9.17 µM) | MIC (Staphylococcus aureus [1]): 16 µg/mL (≈ 36.7 µM) | MIC (Staphylococcus aureus [2]): 8 µg/mL (≈ 18.3 µM) | MIC (Bacillus spizizenii): 32 µg/mL (≈ 73.3 µM) | MIC (Pseudomonas aeruginosa): 4 µg/mL (≈ 9.17 µM) | MIC (Escherichia coli): 4 µg/mL (≈ 9.17 µM) | MIC (Shigella dysenteriae): 16 µg/mL (≈ 36.7 µM) | MIC [3]: 4 µg/mL (≈ 9.17 µM) | MIC (Cyberlindnera jadinii): 64 µg/mL (≈ 147 µM) | MIC (Saccharomyces cerevisiae): 64 µg/mL (≈ 147 µM) | MIC (Candida albicans): 128 µg/mL (≈ 293 µM) | MIC (Pichia norvegensis): 64 µg/mL (≈ 147 µM)

CCOC(=O)c1cn(CC(O)Cn2cnc([N+](=O)[O-])c2)c2ccc(C)cc2c1=O (racemic)
MIC (Micrococcus luteus): 8 µg/mL (≈ 20 µM) | MIC (Staphylococcus aureus [1]): 16 µg/mL (≈ 40 µM) | MIC (Staphylococcus aureus [2]): 16 µg/mL (≈ 40 µM) | MIC (Bacillus spizizenii): 8 µg/mL (≈ 20 µM) | MIC (Pseudomonas aeruginosa): 4 µg/mL (≈ 9.99 µM) | MIC (Escherichia coli): 8 µg/mL (≈ 20 µM) | MIC (Shigella dysenteriae): 8 µg/mL (≈ 20 µM) | MIC [3]: 4 µg/mL (≈ 9.99 µM) | MIC (Cyberlindnera jadinii): 8 µg/mL (≈ 20 µM) | MIC (Saccharomyces cerevisiae): 8 µg/mL (≈ 20 µM) | MIC (Candida albicans): 2 µg/mL (≈ 5 µM) | MIC (Pichia norvegensis): 128 µg/mL (≈ 320 µM)

CCOC(=O)c1cn(CC(O)Cn2cnc([N+](=O)[O-])c2)c2c(F)cc(F)cc2c1=O (racemic)
MIC (Micrococcus luteus): 4 µg/mL (≈ 9.47 µM) | MIC (Staphylococcus aureus [1]): 32 µg/mL (≈ 75.8 µM) | MIC (Staphylococcus aureus [2]): 4 µg/mL (≈ 9.47 µM) | MIC (Bacillus spizizenii): 8 µg/mL (≈ 18.9 µM) | MIC (Pseudomonas aeruginosa): 4 µg/mL (≈ 9.47 µM) | MIC (Escherichia coli): 8 µg/mL (≈ 18.9 µM) | MIC (Shigella dysenteriae): 16 µg/mL (≈ 37.9 µM) | MIC [3]: 2 µg/mL (≈ 4.74 µM) | MIC (Cyberlindnera jadinii): 64 µg/mL (≈ 152 µM) | MIC (Saccharomyces cerevisiae): 128 µg/mL (≈ 303 µM) | MIC (Candida albicans): 32 µg/mL (≈ 75.8 µM) | MIC (Pichia norvegensis): 16 µg/mL (≈ 37.9 µM)

CCOC(=O)c1cn(CC2CO2)c2c(F)cc(F)cc2c1=O (racemic)
MIC (Bacillus spizizenii): 32 µg/mL (≈ 103 µM) | MIC [3]: 2 µg/mL (≈ 6.47 µM) | MIC (Cyberlindnera jadinii): 512 µg/mL (≈ 1660 µM) | MIC (Pichia norvegensis): 16 µg/mL (≈ 51.7 µM)

CCOC(=O)c1cn(CC2CO2)c2ccc(F)cc2c1=O (racemic)
MIC (Bacillus spizizenii): 64 µg/mL (≈ 220 µM) | MIC [3]: 8 µg/mL (≈ 27.5 µM) | MIC (Pichia norvegensis): 8 µg/mL (≈ 27.5 µM)

CCOC(=O)c1cn(CC(O)Cn2cnc([N+](=O)[O-])c2)c2cc(Cl)c(F)cc2c1=O (racemic)
MIC (Micrococcus luteus): 16 µg/mL (≈ 36.5 µM) | MIC (Staphylococcus aureus [1]): 4 µg/mL (≈ 9.12 µM) | MIC (Staphylococcus aureus [2]): 16 µg/mL (≈ 36.5 µM) | MIC (Bacillus spizizenii): 16 µg/mL (≈ 36.5 µM) | MIC (Pseudomonas aeruginosa): 16 µg/mL (≈ 36.5 µM) | MIC (Escherichia coli): 32 µg/mL (≈ 72.9 µM) | MIC (Shigella dysenteriae): 16 µg/mL (≈ 36.5 µM) | MIC [3]: 8 µg/mL (≈ 18.2 µM) | MIC (Cyberlindnera jadinii): 32 µg/mL (≈ 72.9 µM) | MIC (Saccharomyces cerevisiae): 64 µg/mL (≈ 146 µM) | MIC (Candida albicans): 32 µg/mL (≈ 72.9 µM) | MIC (Pichia norvegensis): 128 µg/mL (≈ 292 µM)

CCOC(=O)c1cn(CC(O)Cn2c([N+](=O)[O-])cnc2C)c2ccc(OC)cc2c1=O (racemic)
MIC (Micrococcus luteus): 256 µg/mL (≈ 595 µM) | MIC (Staphylococcus aureus [1]): 8 µg/mL (≈ 18.6 µM) | MIC (Staphylococcus aureus [2]): 16 µg/mL (≈ 37.2 µM) | MIC (Bacillus spizizenii): 8 µg/mL (≈ 18.6 µM) | MIC (Pseudomonas aeruginosa): 64 µg/mL (≈ 149 µM) | MIC (Escherichia coli): 8 µg/mL (≈ 18.6 µM) | MIC (Shigella dysenteriae): 32 µg/mL (≈ 74.3 µM) | MIC [3]: 16 µg/mL (≈ 37.2 µM) | MIC (Cyberlindnera jadinii): 256 µg/mL (≈ 595 µM) | MIC (Saccharomyces cerevisiae): 2 µg/mL (≈ 4.65 µM) | MIC (Candida albicans): 8 µg/mL (≈ 18.6 µM) | MIC (Pichia norvegensis): 256 µg/mL (≈ 595 µM)
